Laboratory results: ChEMBL document CHEMBL3997791, “Nanomolar-Potency Aminophenyl-1,3,5-triazine Activators of the Cystic Fibrosis Transmembrane Conductance Regulator (CFTR) Chloride Channel for Prosecretory Therapy of Dry Eye Diseases” (J Med Chem, 2017)
Activity calls are given as the source filed them. The calls are words filed in the database; no cut-off is given here.

Columns and labels:
[1] = target: T1, Cystic fibrosis transmembrane conductance regulator (Homo sapiens, UniProt P13569); test: Activation of CFTR in human primary bronchial epithelial cells assessed as increase in forskolin-stimulated short-circuit current at 0.1 uM preincubated for 10 mins followed by forskolin addition by voltage clamp method
Mus musculus [2] = test: Induction of tear secretion in mouse at 250 pmol administered as single topical dose after 12 to 24 hrs by phenol red thread test; format: functional
In short: (§1)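 Mice 8–12 weeks (25–35 g); single ocular dose of 250 pmol (100 μM) in 2.5 μL vehicle (0.3% CMC in Ringer's), both eyes treated identically, vehicle control. Tear volume by phenol red thread, 10 s in lateral canthus under isoflurane, before and at set times after dosing. 5 mice, 10 eyes per condition; two-way ANOVA with Dunnett test.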

Mus musculus [3] = test: Induction of tear secretion in mouse assessed as minimum compound concentration required to show maximum effect administered as single topical dose at 1 to 3 hrs post dose by phenol red thread test; format: functional
In short: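 Dose-response in mice: single ocular doses of varied amounts (down to 25 pmol) in 2.5 μL ophthalmic vehicle to both eyes, vehicle control. Tear volume by phenol red thread (10 s, lateral canthus, isoflurane anesthesia) before and at timed points after dosing; 5 mice, 10 eyes per condition.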

[4] = Chemical stability in opthalmic vehicle containing 0.3% CMC in Ringer's solution at 100 uM up to 24 hrs at 40 degC by LC-MS analysis; format: physicochemical
In short: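 Compound dissolved at 100 μM in ophthalmic vehicle (0.3% CMC in Ringer's solution), held 24 h at 40 °C; chemical integrity checked by LC/MS.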

[5] = target: T1, Cystic fibrosis transmembrane conductance regulator; test: Activation of CFTR in human primary bronchial epithelial cells assessed as increase in short-circuit current up to 10 uM measured after 10 mins in absence of forskolin by voltage clamp method
[6] = Cytotoxicity against Fischer rat thyroid cells assessed as effect on cell survival up to 10 uM after 8 hrs by alamar blue assay; format: cell-based
In short: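 FRT cells cultured overnight, then incubated 8 h with compound up to 10 μM; 33% DMSO as positive control. Viability read by Alamar Blue; mean ± SEM, n = 8.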

Mus musculus [7] = test: Induction of tear secretion in mouse lacking functional CFTR up to 250 pmol administered as single topical dose up to 6 hrs by phenol red thread test; conditions: in vivo, topical_or_ocular
In short: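 CF mice lacking functional CFTR; single ocular dose of 250 pmol in 2.5 μL ophthalmic vehicle, both eyes, vehicle control. Tear volume by phenol red thread 10 s in lateral canthus under isoflurane, measured before and at timed points after dosing. 5 mice, 10 eyes per condition.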

[8] = Solubility of the compound in phosphate buffered solution; format: physicochemical
[9] = target: T2, Solute carrier family 12 member 2 (Homo sapiens) (UniProt P55011); test: Inhibition of NKCC1 in human primary bronchial epithelial cells assessed as effect on short-circuit current at 10 uM after 10 mins by voltage clamp method
T2 sequence (whole entry): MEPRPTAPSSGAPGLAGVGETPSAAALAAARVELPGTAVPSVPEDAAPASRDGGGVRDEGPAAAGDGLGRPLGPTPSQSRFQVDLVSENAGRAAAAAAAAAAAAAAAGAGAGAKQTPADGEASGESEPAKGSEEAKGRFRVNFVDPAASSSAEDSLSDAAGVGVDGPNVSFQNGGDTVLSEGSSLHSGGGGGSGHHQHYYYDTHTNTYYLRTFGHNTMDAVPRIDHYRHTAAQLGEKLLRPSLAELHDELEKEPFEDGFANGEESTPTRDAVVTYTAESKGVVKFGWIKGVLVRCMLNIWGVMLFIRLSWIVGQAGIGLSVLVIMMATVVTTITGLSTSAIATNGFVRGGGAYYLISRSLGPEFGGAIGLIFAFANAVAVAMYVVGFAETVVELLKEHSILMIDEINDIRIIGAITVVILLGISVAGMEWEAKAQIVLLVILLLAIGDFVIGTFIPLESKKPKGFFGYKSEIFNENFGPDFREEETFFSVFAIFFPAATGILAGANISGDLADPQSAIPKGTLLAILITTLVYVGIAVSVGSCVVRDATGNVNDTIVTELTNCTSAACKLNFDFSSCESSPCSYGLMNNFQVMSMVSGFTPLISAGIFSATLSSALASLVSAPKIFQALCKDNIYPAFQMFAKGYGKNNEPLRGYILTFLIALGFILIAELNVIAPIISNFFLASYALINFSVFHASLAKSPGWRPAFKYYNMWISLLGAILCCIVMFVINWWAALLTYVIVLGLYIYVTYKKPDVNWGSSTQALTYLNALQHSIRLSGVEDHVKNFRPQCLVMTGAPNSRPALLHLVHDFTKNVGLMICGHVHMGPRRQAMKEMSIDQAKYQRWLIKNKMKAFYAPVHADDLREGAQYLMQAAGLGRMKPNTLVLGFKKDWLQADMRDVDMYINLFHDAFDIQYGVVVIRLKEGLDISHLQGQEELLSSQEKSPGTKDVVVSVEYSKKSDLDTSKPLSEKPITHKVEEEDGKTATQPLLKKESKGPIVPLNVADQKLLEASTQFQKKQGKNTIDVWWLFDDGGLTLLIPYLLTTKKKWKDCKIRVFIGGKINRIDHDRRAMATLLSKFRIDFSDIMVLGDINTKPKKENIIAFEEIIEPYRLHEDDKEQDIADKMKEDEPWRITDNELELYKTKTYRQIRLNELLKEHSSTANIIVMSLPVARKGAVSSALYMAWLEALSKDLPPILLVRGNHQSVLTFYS
In short: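 Primary human bronchial epithelial cultures (air-liquid interface) in Ussing chambers, symmetrical HCO3−-buffered solutions, 95% O2/5% CO2, 37 °C. After 10 min preincubation with 10 μM compound, sequential 20 μM amiloride, 20 μM forskolin, 10 μM CFTRinh-172, 100 μM ATP; short-circuit current recorded under voltage clamp.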

[10] = Metabolic stability in rat hepatic microsomes assessed as parent compound remaining at 5 uM after 15 mins in presence of NADPH by LC-MS analysis; format: ADME, Microsome; conditions: liver microsomes, read-out: Stability
In short: (§2)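 Compound at 5 μM incubated at 37 °C with rat liver microsomes (1 mg/mL) in potassium phosphate buffer with 1 mM NADPH; quenched with ice-cold EtOAc, centrifuged, supernatant analysed by LC/MS (C18, water/acetonitrile with 0.1% formic acid gradient, UV 254 nm) for parent remaining; mean ± SEM, n = 3.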

Mus musculus [11] = test: Induction of tear secretion in mouse at 250 pmol administered as single topical dose up to 8 hrs by phenol red thread test; format: functional; in short: as §1
[12] = Metabolic stability in rat hepatic microsomes assessed as parent compound remaining at 5 uM after 60 mins in presence of NADPH by LC-MS analysis; format: ADME, Microsome; conditions: liver microsomes, read-out: Stability; in short: as §2

T1 sequence (P13569 whole entry, looked up): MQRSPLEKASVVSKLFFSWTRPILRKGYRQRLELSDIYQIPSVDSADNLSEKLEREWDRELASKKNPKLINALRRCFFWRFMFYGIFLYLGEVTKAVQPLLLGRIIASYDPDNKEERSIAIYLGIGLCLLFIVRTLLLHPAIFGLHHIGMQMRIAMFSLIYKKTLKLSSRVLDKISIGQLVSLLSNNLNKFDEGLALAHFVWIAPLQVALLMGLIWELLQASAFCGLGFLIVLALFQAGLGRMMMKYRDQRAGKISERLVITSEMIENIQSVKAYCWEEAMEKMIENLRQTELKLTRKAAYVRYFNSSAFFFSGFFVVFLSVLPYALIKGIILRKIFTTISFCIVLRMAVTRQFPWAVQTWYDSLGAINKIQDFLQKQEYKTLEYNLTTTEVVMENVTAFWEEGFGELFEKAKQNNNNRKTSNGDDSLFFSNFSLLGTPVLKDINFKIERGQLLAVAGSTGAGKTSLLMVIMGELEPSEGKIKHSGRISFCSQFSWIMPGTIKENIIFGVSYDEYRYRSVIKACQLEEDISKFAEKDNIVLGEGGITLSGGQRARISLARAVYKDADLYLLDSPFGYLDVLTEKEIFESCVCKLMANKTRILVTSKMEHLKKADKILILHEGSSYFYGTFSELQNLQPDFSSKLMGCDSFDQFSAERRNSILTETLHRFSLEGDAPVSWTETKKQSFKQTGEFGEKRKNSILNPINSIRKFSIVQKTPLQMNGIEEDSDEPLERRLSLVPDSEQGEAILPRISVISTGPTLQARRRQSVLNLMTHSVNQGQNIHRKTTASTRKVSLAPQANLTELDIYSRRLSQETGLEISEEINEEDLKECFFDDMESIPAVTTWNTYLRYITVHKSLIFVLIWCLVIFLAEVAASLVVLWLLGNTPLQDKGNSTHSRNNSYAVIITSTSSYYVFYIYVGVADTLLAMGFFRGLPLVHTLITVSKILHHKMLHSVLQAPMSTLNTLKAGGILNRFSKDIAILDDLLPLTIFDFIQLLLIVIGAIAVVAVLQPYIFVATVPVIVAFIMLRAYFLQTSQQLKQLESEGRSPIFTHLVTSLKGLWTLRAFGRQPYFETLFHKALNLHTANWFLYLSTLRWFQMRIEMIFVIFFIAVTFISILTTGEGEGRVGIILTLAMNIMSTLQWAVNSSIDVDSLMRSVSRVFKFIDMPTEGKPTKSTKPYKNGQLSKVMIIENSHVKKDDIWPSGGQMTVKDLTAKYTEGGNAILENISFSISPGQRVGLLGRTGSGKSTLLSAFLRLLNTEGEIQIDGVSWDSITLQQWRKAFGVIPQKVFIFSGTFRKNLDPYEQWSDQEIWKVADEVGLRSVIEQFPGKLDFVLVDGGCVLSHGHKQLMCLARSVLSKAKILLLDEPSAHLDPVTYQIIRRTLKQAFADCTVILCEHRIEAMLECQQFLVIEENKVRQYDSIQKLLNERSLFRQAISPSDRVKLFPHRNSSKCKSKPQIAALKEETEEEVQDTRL

| SMILES | Activity [1] | Activity (Mus musculus [2]) | Activity (Mus musculus [3]) [pmol] | Stability [4] | Activity [5] | Activity [6] | Activity (Mus musculus [7]) | solubility [8] [µM] | inhibition [9] | remaining at […], 5 µM [10] [%] | Activity (Mus musculus [11]) | remaining at 1 h, 5 µM [12] [%] |
| --- | --- | --- | --- | --- | --- | --- | --- | --- | --- | --- | --- | --- |
| CNc1nc(Nc2ccccc2)nc(OCC(F)(F)C(F)F)n1 | Active | inactive | 25 | Stable | inactive | Non-Toxic | Non-Toxic | ≤ 10 | inactive | < 40 | Active |  |
| CCN(CC)c1nc(Nc2ccc3ncsc3c2)nc(OC(C(F)(F)F)C(F)(F)F)n1 |  |  |  |  |  | Non-Toxic |  | ≤ 10 | inactive |  |  | 60 |
